Columns and labels:
Rattus norvegicus [1] = assay: Compound was tested for the inhibition of rat passive cutaneous anaphylaxis (PCA) administered intraperitoneally; assay type: functional; conditions: ip
In short: (§1)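 Male Sprague-Dawley rats were given 0.05 mL of high-titer IgE rat anti-ovalbumin antiserum intradermally. 24 h later: iv ovalbumin plus Evans Blue in saline, with simultaneous intradermal serotonin and histamine. Drug given ip 1 h before antigen. At 30 min, skin was reflected and wheal size and colour scored against a chart. %inhibition = (1 − mean treated/mean control score)×100. Dunnett's test, p ≤ 0.05.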

Cavia porcellus [2] = assay: Percent inhibition at a dose of 1 mg/kg at given time postdosing intraperitoneally 7 h; assay type: functional; conditions: ip, route intraperitoneal
In short: (§2)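 Guinea pigs were sensitized with egg albumin 1 mg sc plus pertussis vaccine adjuvant. Two weeks later they were anesthetized (pentobarbital 65 mg/kg ip) and cannulated. Drug was given ip or orally at 1 mg/kg. Challenge with egg albumin 0.5 mg/kg iv at 1, 7, 8 or 24 h post-dose, with bronchoconstriction measured. %inhibition given as mean ± SD.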

Rattus norvegicus [3] = assay: Compound was tested for percent inhibition, at 1.1 mg/kg administered intraperitoneally against histamine; assay type: functional; conditions: ip, route intraperitoneal; in short: as §1
Rattus norvegicus [4] = assay: Compound was tested for the inhibition of rat passive cutaneous anaphylaxis (PCA) Dose administered intraperitoneally; assay type: functional; in short: as §1
Rattus norvegicus [5] = assay: Compound was tested for percent inhibition, at 3.3 mg/kg administered intraperitoneally against serotonin by Dunnett's test; assay type: functional; conditions: ip, route intraperitoneal; in short: as §1
Rattus norvegicus [6] = assay: Compound was tested for percent inhibition, at 3.3 mg/kg administered intraperitoneally against histamine by Dunnett's test; assay type: functional; conditions: ip, route intraperitoneal; in short: as §1
Rattus norvegicus [7] = assay: Compound was tested for percent inhibition, at 1.1 mg/kg administered intraperitoneally against serotonin by Dunnett's test; assay type: functional; conditions: ip, route intraperitoneal; in short: as §1
Cavia porcellus [8] = assay: Percent inhibition at a dose of 1 mg/kg at given time postdosing orally 1 h; assay type: functional; conditions: route oral; in short: as §2
Cavia porcellus [9] = assay: Percent inhibition at a dose of 1 mg/kg at given time postdosing orally 8 h; assay type: functional; conditions: route oral; in short: as §2
Cavia porcellus [10] = assay: Compound was tested for the inhibition of guinea pig active lung anaphylaxis (ALA) Dose administered intravenously; assay type: functional
In short: (§3)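 Guinea pigs were sensitized with egg albumin 1 mg sc plus Bordetella pertussis vaccine adjuvant. Two weeks later: pentobarbital 65 mg/kg ip, then trachea, jugular vein and carotid cannulated. Drug given iv before an iv egg albumin challenge (0.5 mg/kg). Airway resistance (bronchoconstriction) and arterial pressure monitored. %inhibition given as mean ± SE; ED50 iv with 95% confidence limits.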

Cavia porcellus [11] = assay: Percent inhibition at a dose of 1 mg/kg at given time postdosing orally 24 h; assay type: functional; conditions: route oral; in short: as §2
Cavia porcellus [12] = species: Cavia porcellus; assay: Compound was tested for the inhibition of guinea pig active lung anaphylaxis (ALA) Percent inhibition; assay type: functional; in short: as §3
Rattus norvegicus [13] = species: Rattus norvegicus; assay: Compound was tested for the inhibition of rat passive cutaneous anaphylaxis (PCA) Percent inhibition; assay type: functional; in short: as §1
Cavia porcellus [14] = assay: Percent inhibition at a dose of 1 mg/kg at given time postdosing intraperitoneally 1 h; assay type: functional; conditions: ip, route intraperitoneal; in short: as §2
Rattus norvegicus [15] = assay: Compound was tested […] for the inhibition of serotonin release in rat peritoneal cell
Cavia porcellus [16] = assay: Percent inhibition at a dose of 1 mg/kg at given time postdosing intraperitoneally 24 h; assay type: functional; conditions: ip, route intraperitoneal; in short: as §2
Rattus norvegicus [17] = assay: Compound was tested for percent inhibition, at 3.3 mg/kg administered intraperitoneally against rat passive cutaneous anaphylaxis by Dunnett's test; assay type: functional; conditions: ip, route intraperitoneal; in short: as §1
Rattus norvegicus [18] = assay: Compound was tested for the inhibition of rat passive cutaneous anaphylaxis (PCA) at 0.37 mg/kg dose ip (1h pretreatment); assay type: functional; conditions: route intraperitoneal; in short: as §1
Rattus norvegicus [19] = assay: Compound was tested for percent inhibition, at 0.37 mg/kg administered intraperitoneally against histamine by Dunnett's test; assay type: functional; conditions: ip, route intraperitoneal; in short: as §1
Rattus norvegicus [20] = assay: Compound was tested for percent inhibition, at 0.12 mg/kg administered intraperitoneally against serotonin by Dunnett's test; assay type: functional; conditions: ip, read-out: Inhibition, route intraperitoneal; in short: as §1
Rattus norvegicus [21] = assay: Compound was tested for percent inhibition, at 0.37 mg/kg administered intraperitoneally against serotonin by Dunnett's test; assay type: functional; conditions: ip, route intraperitoneal; in short: as §1
Rattus norvegicus [22] = assay: Compound was tested […] for the inhibition of serotonin release in rat peritoneal cell; assay type: functional
Cavia porcellus [23] = assay: Compound was tested for the inhibition of guinea pig active lung anaphylaxis (ALA) at 1 mg/kg iv; assay type: functional; in short: as §3
Rattus norvegicus [24] = assay: Compound was tested for percent inhibition, at 0.12 mg/kg administered intraperitoneally against rat passive cutaneous anaphylaxis by Dunnett's test; assay type: functional; conditions: ip, read-out: Inhibition, route intraperitoneal; in short: as §1
Rattus norvegicus [25] = assay: Compound was tested for percent inhibition, at 0.12 mg/kg administered intraperitoneally against histamine; assay type: functional; conditions: ip, read-out: Inhibition, route intraperitoneal; in short: as §1
Cavia porcellus [26] = assay: Compound was tested for the inhibition of guinea pig active lung anaphylaxis (ALA) administered intravenously; assay type: functional; conditions: iv; in short: as §3
Cavia porcellus [27] = assay: Inhibition of guinea pig ALA at a dose of 1 mg/kg after 24 hr postdosing orally; assay type: functional; conditions: route oral; in short: as §2
Cavia porcellus [28] = assay: Compound was tested for the inhibition of guinea pig active lung anaphylaxis (ALA) at 0.01 mg/kg iv; assay type: functional; in short: as §3
Cavia porcellus [29] = assay: Inhibition of guinea pig ALA at a dose of 1 mg/kg after 1 hr postdosing orally 1 h; assay type: functional; conditions: route oral; in short: as §2
Cavia porcellus [30] = assay: Inhibition of guinea pig ALA at a dose of 1 mg/kg after 24 hr postdosing intraperitoneally; assay type: functional; conditions: ip, route intraperitoneal; in short: as §2
Cavia porcellus [31] = assay: Inhibition of guinea pig ALA at a dose of 1 mg/kg after 7 hr postdosing intraperitoneally; assay type: functional; conditions: ip, route intraperitoneal; in short: as §2
Cavia porcellus [32] = assay: Inhibition of guinea pig ALA at a dose of 1 mg/kg after 8 hr postdosing orally; assay type: functional; conditions: route oral; in short: as §2
Cavia porcellus [33] = assay: Inhibition of guinea pig ALA at a dose of 1 mg/kg after 1 hr postdosing intraperitoneally 1 h; assay type: functional; conditions: ip, route intraperitoneal; in short: as §2
Rattus norvegicus [34] = assay: Compound was tested for percent inhibition, at 0.37 mg/kg administered intraperitoneally against histamine; assay type: functional; conditions: ip, route intraperitoneal; in short: as §1
Rattus norvegicus [35] = assay: Compound was tested for the inhibition of rat passive cutaneous anaphylaxis (PCA) at 10 mg/kg dose ip (1h pretreatment); assay type: functional; conditions: route intraperitoneal

Row | IC50 (Rattus norvegicus [22]) [µM] | SMILES | ED50 (Rattus norvegicus [1]) [mg/kg] | inhibition in vivo at 3.3 mg/kg (Rattus norvegicus [5]) [%] | inhibition in vivo at 3.3 mg/kg (Rattus norvegicus [6]) [%] | inhibition in vivo at 3.3 mg/kg (Rattus norvegicus [17]) [%] | inhibition in vivo at 0.37 mg/kg (Rattus norvegicus [18]) [%] | inhibition in vivo at 0.37 mg/kg (Rattus norvegicus [21]) [%] | inhibition in vivo at 1 mg/kg (Cavia porcellus [23]) [%] | ED50 (Cavia porcellus [26]) [mg/kg] | inhibition in vivo at 0.37 mg/kg (Rattus norvegicus [34]) [%] | other results
1 | 15.2 | OCCCN1CCN(C2=Nc3ccccc3Cn3c2cc2ccccc23)CC1 | 0.08 | – | – | – | 92.9 | 53.2 | 64 | 0.69 | – | inhibition in vivo at 0.37 mg/kg (Rattus norvegicus [19]): 53%; inhibition in vivo at 0.12 mg/kg (Rattus norvegicus [20]): 24.9%; inhibition in vivo at 0.12 mg/kg (Rattus norvegicus [24]): 58.8%; inhibition in vivo at 0.12 mg/kg (Rattus norvegicus [25]): 6.8%
2 | 15.9 | CN1CCN(C2=Nc3ccccc3Cn3c2cc2ccccc23)CC1 | 0.19 | 65.9 | 63.3 | 100 | 93.6 | 50.9 | – | 0.01 | 58.2 | inhibition in vivo at 1 mg/kg (Cavia porcellus [27]): 61%; inhibition in vivo at 0.01 mg/kg (Cavia porcellus [28]): 41%; inhibition in vivo at 1 mg/kg (Cavia porcellus [29]): 51%; inhibition in vivo at 1 mg/kg (Cavia porcellus [30]): 26%; inhibition in vivo at 1 mg/kg (Cavia porcellus [31]): 75%; inhibition in vivo at 1 mg/kg (Cavia porcellus [32]): 87%; inhibition in vivo at 1 mg/kg (Cavia porcellus [33]): 74%

Further lines, the molecule ahead of its results:

Row | SMILES | IC50 (Rattus norvegicus [22]) [µM] | ED50 (Rattus norvegicus [1]) [mg/kg] | inhibition in vivo at 3.3 mg/kg (Rattus norvegicus [5]) [%] | inhibition in vivo at 3.3 mg/kg (Rattus norvegicus [6]) [%] | inhibition in vivo at 3.3 mg/kg (Rattus norvegicus [17]) [%] | inhibition in vivo at 0.37 mg/kg (Rattus norvegicus [18]) [%] | inhibition in vivo at 0.37 mg/kg (Rattus norvegicus [21]) [%] | inhibition in vivo at 1 mg/kg (Cavia porcellus [23]) [%] | ED50 (Cavia porcellus [26]) [mg/kg] | inhibition in vivo at 0.37 mg/kg (Rattus norvegicus [34]) [%] | other results
3 | O=c1[nH]c2ccccc2n1CCCN1CCN(C(c2ccccc2)c2ccccc2)CC1 [OXATOMIDE] | – | 1.2 | 46.5 | 49.3 | 100 | – | – | – | – | – | inhibition in vivo at 1 mg/kg (Cavia porcellus [2]): 54%; inhibition in vivo at 1.1 mg/kg (Rattus norvegicus [3]): 38%; Dose (Rattus norvegicus [4]): 1.1 mg/kg; inhibition in vivo at 1.1 mg/kg (Rattus norvegicus [7]): 35.1%; inhibition in vivo at 1 mg/kg (Cavia porcellus [8]): -5%; inhibition in vivo at 1 mg/kg (Cavia porcellus [9]): 45%; Dose (Cavia porcellus [10]): 1 mg/kg; inhibition in vivo at 1 mg/kg (Cavia porcellus [11]): 25%; Inhibition (Cavia porcellus [12]): 43%; Inhibition (Rattus norvegicus [13]): 69.1%; inhibition in vivo at 1 mg/kg (Cavia porcellus [14]): 16%; IC50 (Rattus norvegicus [15]): 20.1 µM; inhibition in vivo at 1 mg/kg (Cavia porcellus [16]): 10.6%
4 | CCCCN1CCN(C2=Nc3ccccc3Cn3c2cc2ccccc23)CC1 | – | 1.32 | – | – | – | 39.9 | – | – | – | – | –
5 | c1ccc2c(c1)Cn1c(cc3ccccc31)C(N1CCNCC1)=N2 | 7.38 | 0.43 | 65.8 | 55.7 | 92.7 | 52 | 44.5 | 82 | – | 14.2 | –
6 | c1ccc2c(c1)Cn1c(cc3ccccc31)C(N1CCCCC1)=N2 | – | – | – | – | – | – | – | – | – | – | inhibition in vivo at 10 mg/kg (Rattus norvegicus [35]): 27.4%

From ChEMBL document CHEMBL1123462, “Indolo[2,1-c][1,4]benzodiazepines: a new class of antiallergic agents” (J Med Chem, 1986)
